≈ marks a conversion by molar mass, not a printed value. Calls of active or inactive are those of the source. The rule behind the calls is not given here.
Key:
[1] = Half life in Balb/c mouse at 3 mg/kg, iv; assay type: ADME, organism-based; conditions: in vivo
Method in brief: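 Single 3 mg/kg IV dose in three BALB/c mice; serum half-life is derived from the concentration–time profile.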

Streptococcus salivarius = test: Antibacterial activity against Streptococcus salivarius […] incubated for 24 hrs under aerobic condition by MABA; assay type: functional; conditions: read-out: MIC100
Method in brief: (§1)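 Resazurin was then added from a 0.08% stock for 1 h. MIC100 was the lowest concentration where the dye stayed blue (pink means growth). Absorbance was also read at 570 and 600 nm.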

Staphylococcus aureus [2] = test: Antibacterial activity against Staphylococcus aureus BAA 2094 incubated for 24 hrs under aerobic condition by MABA; assay type: functional; conditions: BAA 2094, 24 h, read-out: MIC100; method in brief: as §1
Staphylococcus aureus [3] = test: Bactericidal activity against Staphylococcus aureus BAA 2094 incubated for 24 hrs under aerobic condition by MABA; assay type: functional; conditions: BAA 2094, 24 h
Enterococcus faecalis [4] = test: Antibacterial activity against Enterococcus faecalis ATCC 349 incubated for 24 hrs under aerobic condition by MABA; assay type: functional; conditions: ATCC 349, 24 h, read-out: MIC100
Method in brief: (§2)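 Mid-log cultures at OD 0.5 were exposed to serial dilutions under aerobic conditions at 37 °C for 24 h. Resazurin was then added from a 0.08% stock for 1 h. MIC100 was the lowest concentration where the dye stayed blue (pink means growth). Absorbance was also read at 570 and 600 nm.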

Staphylococcus aureus [5] = test: Antibacterial activity against Staphylococcus aureus ATCC 25923 incubated for 24 hrs under aerobic condition by MABA; assay type: functional; conditions: ATCC 25923, 24 h, read-out: MIC100; method in brief: as §2
Acinetobacter baumannii [6] = test: Bactericidal activity against Acinetobacter baumannii ATCC 19606 incubated for 24 hrs under aerobic condition by MABA; assay type: functional; conditions: ATCC 19606 = CIP 70.34 = JCM 6841, 24 h
Acinetobacter baumannii [7] = test: Antibacterial activity against Acinetobacter baumannii ATCC 19606 incubated for 24 hrs under aerobic condition by MABA; assay type: functional; conditions: ATCC 19606 = CIP 70.34 = JCM 6841, 24 h, read-out: MIC100; method in brief: as §2
[8] = Tmax in Balb/c mouse at 30 mg/kg, po; assay type: ADME, organism-based; conditions: in vivo
Method in brief: (§3)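 Single 30 mg/kg oral dose in six BALB/c mice; serum half-life and tmax are derived from the concentration–time profile.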

[9] = Half life in Balb/c mouse at 30 mg/kg, po; assay type: ADME, organism-based; conditions: in vivo; method in brief: as §3
[10] = Half life in Sprague-Dawley rat liver microsomes at 500 ng/ml preincubated for 5 mins followed by NADPH addition by C-MS/MS analysis; assay type: ADME, microsome
[11] = Cmax in Balb/c mouse serum at 30 mg/kg, po; assay type: ADME, organism-based; design: dose 30 mg/kg, route oral
Method in brief: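 Single oral dose of 30 mg/kg in BALB/c mice (n = 6). Serum PK parameters were t1/2, tmax, Cmax and AUC over 0–24 h and to infinity. Oral bioavailability F was calculated against the 3 mg/kg IV dose.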

[12] = test system: Mycobacterium tuberculosis; test: Bactericidal activity against non-replicating Mycobacterium tuberculosis CDC1551 expressing tdTomato infected in mouse J774A.1 cells at 2 times MIC up to 72 hrs by UV-Visible spectroscopic method; assay type: functional, organism-based
Method in brief: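 J774A.1 macrophages are seeded at […] cells/well in DMEM and incubated overnight at 37 °C. They are infected with saline-washed Mtb CDC1551-tdTomato (10^6 bacteria, MOI ≈10), and extracellular bacteria are washed off with PBS. Treatment is at 2×MIC, with fluorescence emission read at 581 nm at 24, 48, 72 and 96 h. Survivors are confirmed by serial dilution and plating on 7H11.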

[13] = AUC (0 to infinity) in Balb/c mouse at 3 mg/kg, iv; assay type: ADME, organism-based; design: dose 3 mg/kg, route intravenous, time infinity; conditions: in vivo
Method in brief: (§4)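 Single IV dose of 3 mg/kg in BALB/c mice (n = 3). Serum concentration-time data were used to derive t1/2, Cmax and AUC over 0–24 h and to infinity.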

[14] = test system: Mycobacterium tuberculosis; test: Antibacterial activity against Mycobacterium tuberculosis; assay type: functional; conditions: read-out: MIC100
Method in brief: (§5)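 Mtb H37Rv grown in 7H9/OADC at 37 °C with shaking to OD600 0.5. The 0.5-OD culture is exposed aerobically to serial dilutions for 15 days at 37 °C. Resazurin (0.02% stock) is then added for 4 h at 37 °C with shaking.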

[15] = test system: Mycobacterium tuberculosis; test: Bactericidal activity against replicating Mycobacterium tuberculosis H37Rv incubated for 15 days under aerobic condition by MABA; assay type: functional; conditions: 360 h; method in brief: as §5
Enterococcus faecalis [16] = test: Antibacterial activity against Enterococcus faecalis ATCC 19433 incubated for 24 hrs under aerobic condition by MABA; assay type: functional; conditions: ATCC 19433, 24 h, read-out: MIC100; method in brief: as §2
[17] = Solubility in water at 10 mg after 24 hrs by HPLC analysis; assay type: physicochemical
Mus musculus [18] = test: Toxicity in po dosed Balb/c mouse assessed as effect on health measured for 7 days; assay type: organism-based; conditions: in vivo, 168 h
Bacillus subtilis = test: Bactericidal activity against Bacillus subtilis ATCC 6051 incubated for 24 hrs under aerobic condition by MABA; assay type: functional; conditions: ATCC 6051, 24 h
Staphylococcus aureus [19] = test: Antibacterial activity against Staphylococcus aureus BAA 44 incubated for 24 hrs under aerobic condition by MABA; assay type: functional; conditions: BAA 44, 24 h, read-out: MIC100; method in brief: as §2
[20] = Apparent permeability from basolateral to apical side in human Caco2 cells at 10 uM after 2 hrs by LC-MS/MS analysis; assay type: ADME, cell-based; conditions: caco-2, 2 h
[21] = test system: Mycobacterium tuberculosis; test: Antibacterial activity against Mycobacterium tuberculosis Erdman infected in Balb/c mouse assessed as reduction in bacterial load in lungs at 50 mg/kg, po for 3 weeks starting from 10 days post infection measured on day 21 post infection; assay type: functional, Erdman = ATCC 35801
Method in brief: (§6)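 Female BALB/c mice, 7–8 weeks old, are aerosol-infected with Mtb Erdman. From day 10 they receive oral gavage in water for three weeks, in groups of 5. Lungs and spleens are harvested at day 21 post-infection and plated for CFU. Efficacy is the log10 reduction in lung burden versus untreated (vehicle) controls.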

Erythrocyte = test: Hemolytic activity in sheep erythrocytes after 2 hrs; assay type: ADME, cell-based; conditions: Ovis aries
Method in brief: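 Washed heparinized sheep erythrocytes at 3% in buffer pH 7.4 were treated with 2–200 µg/mL for 2 h at 37 °C with gentle shaking. Triton X-100 (0.01–1%) was the positive control and PEG:H2O diluent the negative control. Released hemoglobin was read at OD540 and % hemolysis calculated against both controls.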

Mus musculus [22] = test: AUC (0 to 24 hrs) in Balb/c mouse at 3 mg/kg, iv; assay type: ADME, organism-based; design: time < 24 hr, dose 3 mg/kg, route intravenous; conditions: in vivo; method in brief: as §4
Staphylococcus aureus [23] = test: Antibacterial activity against Staphylococcus aureus incubated for 24 hrs under aerobic condition by MABA; assay type: functional; conditions: read-out: MIC100; method in brief: as §1
[24] = test system: Mycobacterium tuberculosis; test: Antibacterial activity against Mycobacterium tuberculosis Erdman infected in Balb/c mouse assessed as reduction in bacterial load in lungs at administered po for 3 weeks starting from 10 days post infection measured on day 21 post infection; assay type: functional, organism-based; conditions: Erdman = ATCC 35801; method in brief: as §6
[25] = test system: Mycobacterium tuberculosis; test: Bactericidal activity against non-replicating Mycobacterium tuberculosis CDC1551 expressing tdTomato infected in mouse J774A.1 cells at 2 times MIC up to 72 hrs by DAPI staining based fluorescence microscopic method; assay type: functional, organism-based
Method in brief: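 J774A.1 macrophages are seeded at 1×10^5 cells/well in chamber slides and infected with tdTomato-expressing Mtb CDC1551 at MOI ≈10. […] Imaging is by fluorescence confocal microscopy.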

[26] = test system: Mycobacterium tuberculosis; test: Antibacterial activity against Mycobacterium tuberculosis Erdman infected in Balb/c mouse assessed as reduction in bacterial load in lungs at 100 mg/kg, po for 3 weeks starting from 10 days post infection measured on day 21 post infection; assay type: functional, Erdman = ATCC 35801; method in brief: as §6

**Q.** Which half-life [1] does the source give for CC[C@]1(C)C[C@@H](OC(=O)CSC(C)(C)CNC(=O)[C@H](N)CC(C)C)[C@]2(C)[C@H](C)CC[C@]3(CC[C@@H](O)[C@H]32)[C@@H](C)[C@@H]1O here?
**A.** Its half-life is 9.98 h.

**Q.** And the MIC (Streptococcus salivarius)?
**A.** The MIC was 6.25 µg/mL (≈ 10.7 µM).

**Q.** What about the MIC (Staphylococcus aureus [2]) of the same compound?
**A.** Its MIC is greater than 25 µg/mL.

**Q.** What about the MBC (Staphylococcus aureus [3]) of the same compound?
**A.** Its MBC is greater than 25 µg/mL.

**Q.** And the MIC (Enterococcus faecalis [4])?
**A.** The MIC was greater than 25 µg/mL.

**Q.** And the MIC (Staphylococcus aureus [5])?
**A.** The MIC was greater than 25 µg/mL.

**Q.** What about the MBC (Acinetobacter baumannii [6]) of the same compound?
**A.** The MBC was 3.13 µg/mL (≈ 5.37 µM).

**Q.** What about the MIC (Acinetobacter baumannii [7]) of the same compound?
**A.** The MIC was 1.56 µg/mL (≈ 2.68 µM).

**Q.** And the Tmax [8]?
**A.** The Tmax was 0.83 h.

**Q.** What about the half-life [9] of the same compound?
**A.** The half-life was 4.02 h.

**Q.** And the t1/2 [10]?
**A.** Its t1/2 is greater than 1 h.

**Q.** And the Cmax [11]?
**A.** The Cmax was 2960 ng/mL.

**Q.** What about the Activity [12] of the same compound?
**A.** Its Activity is “Active”.

**Q.** And the AUC(0-inf) [13]?
**A.** Its AUC(0-inf) is 1050 ng·h/mL.

**Q.** And the MIC [14]?
**A.** Its MIC is less than 6.25 µg/mL.

**Q.** What about the MBC [15] of the same compound?
**A.** Its MBC is 0.83 µg/mL (≈ 1.42 µM).

**Q.** And the MIC (Enterococcus faecalis [16])?
**A.** Its MIC is 6.25 µg/mL (≈ 10.7 µM).

**Q.** And the solubility [17]?
**A.** The solubility was 104.7 mg/mL (≈ 180000 µM).

**Q.** What about the MTD (Mus musculus [18]) of the same compound?
**A.** Its MTD is greater than 200 mg/kg.

**Q.** And the MBC (Bacillus subtilis)?
**A.** The MBC was greater than 25 µg/mL.

**Q.** What about the MIC (Staphylococcus aureus [19]) of the same compound?
**A.** Its MIC is greater than 25 µg/mL.

**Q.** What about the Papp [20] of the same compound?
**A.** The Papp was 18.3 ×10⁻⁶ cm/s.

**Q.** And the “log(activity)” value [21]?
**A.** Its value is 0.03.

**Q.** And the IC50 (Erythrocyte)?
**A.** Its IC50 is greater than 200 µM.

**Q.** And the AUC (Mus musculus [22])?
**A.** The AUC was 993 ng·h/mL.

**Q.** What about the MIC (Staphylococcus aureus [23]) of the same compound?
**A.** The MIC was 0.78 µg/mL (≈ 1.34 µM).

**Q.** What about the Activity [24] of the same compound?
**A.** Its Activity is “Dose-dependent effect”.

**Q.** What about the Activity [25] of the same compound?
**A.** The Activity was “Active”.

**Q.** And the “log(activity)” value [26]?
**A.** The value was 0.2.
